Experimental data reported in ChEMBL document CHEMBL2384977, “Synthesis and biological evaluation of novel styryl benzimidazole derivatives as probes for imaging of neurofibrillary tangles in Alzheimer's disease” (Bioorg Med Chem, 2013).

Legend:
Intestine [1] = test: Biodistribution in ddY mouse intestine at 13.2 to 20.6 kBq, iv measured at 10 mins by gamma counting analysis; format: ADME, organism-based; settings: in vivo
Method in brief: (§1)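 Male ddY mice, 5 weeks old, received the 125I-labelled tracer (13.2–20.6 kBq) intravenously in the tail vein, in 100 µL saline containing ethanol. Animals were sacrificed at 2, 10, 30 and 60 min. Tissue radioactivity is expressed as %ID/g, mean (SD) of 5 animals.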

Pancreas [2] = test: Biodistribution in ddY mouse pancreas at 13.2 to 20.6 kBq, iv measured at 10 mins by gamma counting analysis; format: ADME, organism-based; settings: in vivo; method in brief: as §1
Kidney [3] = test: Biodistribution in ddY mouse kidney at 13.2 to 20.6 kBq, iv measured at 10 mins by gamma counting analysis; format: ADME, organism-based; settings: in vivo; method in brief: as §1
Lung [4] = test: Biodistribution in ddY mouse lung at 13.2 to 20.6 kBq, iv measured at 30 mins by gamma counting analysis; format: ADME, organism-based; settings: in vivo, 0.5 h; method in brief: as §1
Blood [5] = test: Biodistribution in ddY mouse blood at 13.2 to 20.6 kBq, iv measured at 60 mins by gamma counting analysis; format: ADME, organism-based; settings: in vivo, 1 h; method in brief: as §1
Liver [6] = test: Biodistribution in ddY mouse liver at 13.2 to 20.6 kBq, iv measured at 30 mins by gamma counting analysis; format: ADME, organism-based; settings: in vivo, 0.5 h; method in brief: as §1
Heart [7] = test: Biodistribution in ddY mouse heart at 13.2 to 20.6 kBq, iv measured at 30 mins by gamma counting analysis; format: ADME, organism-based; settings: in vivo, 0.5 h; method in brief: as §1
Heart [8] = test: Biodistribution in ddY mouse heart at 13.2 to 20.6 kBq, iv measured at 60 mins by gamma counting analysis; format: ADME, organism-based; settings: in vivo, 1 h; method in brief: as §1
Liver [9] = test: Biodistribution in ddY mouse liver at 13.2 to 20.6 kBq, iv measured at 60 mins by gamma counting analysis; format: ADME, organism-based; settings: in vivo, 1 h; method in brief: as §1
Spleen [10] = test: Biodistribution in ddY mouse spleen at 13.2 to 20.6 kBq, iv measured at 60 mins by gamma counting analysis; format: ADME, organism-based; settings: in vivo, 1 h; method in brief: as §1
Brain [11] = test: Biodistribution in ddY mouse brain at 13.2 to 20.6 kBq, iv measured at 30 mins by gamma counting analysis; format: ADME, organism-based; settings: in vivo, 0.5 h; method in brief: as §1
Intestine [12] = test: Biodistribution in ddY mouse intestine at 13.2 to 20.6 kBq, iv measured at 2 mins by gamma counting analysis; format: ADME, organism-based; settings: in vivo; method in brief: as §1
Liver [13] = test: Biodistribution in ddY mouse liver at 13.2 to 20.6 kBq, iv measured at 2 mins by gamma counting analysis; format: ADME, organism-based; settings: in vivo; method in brief: as §1
Kidney [14] = test: Biodistribution in ddY mouse kidney at 13.2 to 20.6 kBq, iv measured at 60 mins by gamma counting analysis; format: ADME, organism-based; settings: in vivo, 1 h; method in brief: as §1
Stomach [15] = test: Biodistribution in ddY mouse stomach at 13.2 to 20.6 kBq, iv measured per organ at 60 mins by gamma counting analysis; format: ADME, organism-based; settings: in vivo, 1 h
Method in brief: (§2)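 Male ddY mice, 5 weeks old, were injected in the tail vein with the 125I tracer (13.2–20.6 kBq) in 100 µL saline containing ethanol. Sacrifice at 2, 10, 30 and 60 min. Stomach radioactivity is expressed as %ID per whole organ, mean (SD) of 5 animals.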

Pancreas [16] = test: Biodistribution in ddY mouse pancreas at 13.2 to 20.6 kBq, iv measured at 30 mins by gamma counting analysis; format: ADME, organism-based; settings: in vivo, 0.5 h; method in brief: as §1
Blood [17] = test: Biodistribution in ddY mouse blood at 13.2 to 20.6 kBq, iv measured at 10 mins by gamma counting analysis; format: ADME, organism-based; settings: in vivo; method in brief: as §1
Lung [18] = test: Biodistribution in ddY mouse lung at 13.2 to 20.6 kBq, iv measured at 2 mins by gamma counting analysis; format: ADME, organism-based; settings: in vivo; method in brief: as §1
Stomach [19] = test: Biodistribution in ddY mouse stomach at 13.2 to 20.6 kBq, iv measured per organ at 10 mins by gamma counting analysis; format: ADME, organism-based; settings: in vivo; method in brief: as §2
Blood [20] = test: Biodistribution in ddY mouse blood at 13.2 to 20.6 kBq, iv measured at 2 mins by gamma counting analysis; format: ADME, organism-based; settings: in vivo; method in brief: as §1
Kidney [21] = test: Biodistribution in ddY mouse kidney at 13.2 to 20.6 kBq, iv measured at 2 mins by gamma counting analysis; format: ADME, organism-based; settings: in vivo; method in brief: as §1
Spleen [22] = test: Biodistribution in ddY mouse spleen at 13.2 to 20.6 kBq, iv measured at 30 mins by gamma counting analysis; format: ADME, organism-based; settings: in vivo, 0.5 h; method in brief: as §1
Intestine [23] = test: Biodistribution in ddY mouse intestine at 13.2 to 20.6 kBq, iv measured at 60 mins by gamma counting analysis; format: ADME, organism-based; settings: in vivo, 1 h; method in brief: as §1
Pancreas [24] = test: Biodistribution in ddY mouse pancreas at 13.2 to 20.6 kBq, iv measured at 60 mins by gamma counting analysis; format: ADME, organism-based; settings: in vivo, 1 h; method in brief: as §1
[25] = 1-Octanol-PBS buffer partition coefficient, log P of the compound at 0.37 MBq after 2 mins by gamma counting analysis; format: physicochemical
Brain [26] = test: Biodistribution in ddY mouse brain at 13.2 to 20.6 kBq, iv measured at 2 mins by gamma counting analysis; format: ADME, organism-based; settings: in vivo; method in brief: as §1
Blood [27] = test: Biodistribution in ddY mouse blood at 13.2 to 20.6 kBq, iv measured at 30 mins by gamma counting analysis; format: ADME, organism-based; settings: in vivo, 0.5 h; method in brief: as §1
Heart [28] = test: Biodistribution in ddY mouse heart at 13.2 to 20.6 kBq, iv measured at 2 mins by gamma counting analysis; format: ADME, organism-based; settings: in vivo; method in brief: as §1
Intestine [29] = test: Biodistribution in ddY mouse intestine at 13.2 to 20.6 kBq, iv measured at 30 mins by gamma counting analysis; format: ADME, organism-based; settings: in vivo, 0.5 h; method in brief: as §1
Stomach [30] = test: Biodistribution in ddY mouse stomach at 13.2 to 20.6 kBq, iv measured per organ at 30 mins by gamma counting analysis; format: ADME, organism-based; settings: in vivo, 0.5 h; method in brief: as §2
Heart [31] = test: Biodistribution in ddY mouse heart at 13.2 to 20.6 kBq, iv measured at 10 mins by gamma counting analysis; format: ADME, organism-based; settings: in vivo; method in brief: as §1
Stomach [32] = test: Biodistribution in ddY mouse stomach at 13.2 to 20.6 kBq, iv measured per organ at 2 mins by gamma counting analysis; format: ADME, organism-based; settings: in vivo; method in brief: as §2
Lung [33] = test: Biodistribution in ddY mouse lung at 13.2 to 20.6 kBq, iv measured at 60 mins by gamma counting analysis; format: ADME, organism-based; settings: in vivo, 1 h; method in brief: as §1
Liver [34] = test: Biodistribution in ddY mouse liver at 13.2 to 20.6 kBq, iv measured at 10 mins by gamma counting analysis; format: ADME, organism-based; settings: in vivo; method in brief: as §1
Spleen [35] = test: Biodistribution in ddY mouse spleen at 13.2 to 20.6 kBq, iv measured at 2 mins by gamma counting analysis; format: ADME, organism-based; settings: in vivo; method in brief: as §1
Kidney [36] = test: Biodistribution in ddY mouse kidney at 13.2 to 20.6 kBq, iv measured at 30 mins by gamma counting analysis; format: ADME, organism-based; settings: in vivo, 0.5 h; method in brief: as §1
Brain [37] = test: Biodistribution in ddY mouse brain at 13.2 to 20.6 kBq, iv measured at 10 mins by gamma counting analysis; format: ADME, organism-based; settings: in vivo; method in brief: as §1
Brain [38] = test: Ratio of drug level in ddY mouse brain at 13.2 to 20.6 kBq, iv measured at 2 mins to drug level in ddY mouse brain at 13.2 to 20.6 kBq, iv measured at 60 mins; format: ADME, organism-based; settings: in vivo
Method in brief: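 Tail-vein injection of the 125I tracer (13.2–20.6 kBq, saline with ethanol) into male 5-week-old ddY mice. The ratio is brain uptake (%ID/g) at 2 min divided by brain uptake at 60 min, from groups of 5 animals.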

Brain [39] = test: Biodistribution in ddY mouse brain at 13.2 to 20.6 kBq, iv measured at 60 mins by gamma counting analysis; format: ADME, organism-based; settings: in vivo, 1 h; method in brief: as §1
Lung [40] = test: Biodistribution in ddY mouse lung at 13.2 to 20.6 kBq, iv measured at 10 mins by gamma counting analysis; format: ADME, organism-based; settings: in vivo; method in brief: as §1
Pancreas [41] = test: Biodistribution in ddY mouse pancreas at 13.2 to 20.6 kBq, iv measured at 2 mins by gamma counting analysis; format: ADME, organism-based; settings: in vivo; method in brief: as §1
Spleen [42] = test: Biodistribution in ddY mouse spleen at 13.2 to 20.6 kBq, iv measured at 10 mins by gamma counting analysis; format: ADME, organism-based; settings: in vivo; method in brief: as §1

Drug uptake (Intestine [1]): 13.7 % ID/g
Drug uptake (Pancreas [2]): 1.93 % ID/g
Drug uptake (Kidney [3]): 5.04 % ID/g
Drug uptake (Lung [4]): 1.62 % ID/g
Drug uptake (Blood [5]): 1.24 % ID/g
Drug uptake (Liver [6]): 19.3 % ID/g
Drug uptake (Heart [7]): 1.48 % ID/g
Drug uptake (Heart [8]): 1.13 % ID/g
Drug uptake (Liver [9]): 15.6 % ID/g
Drug uptake (Spleen [10]): 2.46 % ID/g
Drug uptake (Brain [11]): 0.26 % ID/g
Drug uptake (Intestine [12]): 4.09 % ID/g
Drug uptake (Liver [13]): 29.4 % ID/g
Drug uptake (Kidney [14]): 3.25 % ID/g
Drug uptake (Stomach [15]): 4.37 %ID
Drug uptake (Pancreas [16]): 0.69 % ID/g
Drug uptake (Blood [17]): 2.72 % ID/g
Drug uptake (Lung [18]): 9.09 % ID/g
Drug uptake (Stomach [19]): 4.13 %ID
Drug uptake (Blood [20]): 5.94 % ID/g
Drug uptake (Kidney [21]): 10.6 % ID/g
Drug uptake (Spleen [22]): 2.71 % ID/g
Drug uptake (Intestine [23]): 27.4 % ID/g
Drug uptake (Pancreas [24]): 1.43 % ID/g
logP at 2 min [25]: 1.88
Drug uptake (Brain [26]): 3.2 % ID/g
Drug uptake (Blood [27]): 1.57 % ID/g
Drug uptake (Heart [28]): 8.31 % ID/g
Drug uptake (Intestine [29]): 22.1 % ID/g
Drug uptake (Stomach [30]): 3.6 %ID
Drug uptake (Heart [31]): 2.84 % ID/g
Drug uptake (Stomach [32]): 1.7 %ID
Drug uptake (Lung [33]): 1.44 % ID/g
Drug uptake (Liver [34]): 29.9 % ID/g
Drug uptake (Spleen [35]): 5.5 % ID/g
Drug uptake (Kidney [36]): 2.54 % ID/g
Drug uptake (Brain [37]): 1.4 % ID/g
Ratio (Brain [38]): 26.7
Drug uptake (Brain [39]): 0.12 % ID/g
Drug uptake (Lung [40]): 3.55 % ID/g
Drug uptake (Pancreas [41]): 4.99 % ID/g
Drug uptake (Spleen [42]): 4.87 % ID/g
Compound: Nc1ccc(/C=C/c2nc3ccc([125I])cc3[nH]2)cc1
